Laboratory results: PubChem BioAssay
Calls of active or inactive are those of the source.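 How the source made its calls, unless noted: active means NADPH fluorescence slope more negative than the mean of all samples by about 3 SD, 99.7% confidence; inactive means the rest.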

How the values were obtained:
[1] = inhibitors of TNFa-induced NFkB p65 translocation, primary screen, imaging, HUVEC, MLSMR starter and 10KST1 sets (AID 438;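 active means inhibition above 20% together with a positive visual image hit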;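 further: compound added about 3h40 before a 20 min TNFalpha stimulation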;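 on inhibition: signal is the nuclear over cytoplasmic p65 intensity ratio per well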); conditions: HUVEC TNFa-induced p65 nuclear translocation; cell count: measured here: nuclei count (cytotoxicity indicator), at 2.08 µM; inhibition: at 2 µM, stronger effect = higher value, 0% TNFa-plus-vehicle, 100% no-TNFa wells
[2] = reduction of polyQ htt aggregates in cells – imaging, exon1htt(103Q)mCFP cells, high-content imaging, primary screen (AID 483;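 active means visual image review flags a hit and inhibition of aggregation exceeds 20%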;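 further: compound exposure lasted 3 days before fixation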;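 on nuclei count: percent of the per-plate median nuclei count of sample wells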); conditions: exon1htt(103Q)mCFP cell line, aggregate imaging, at 2 µM; inhibition of aggregation: stronger effect = higher value; nuclei count: measured here: cell count, toxicity
[3] = endothelial E-selectin expression blockers – imaging, HUVEC, immunofluorescence, MLSMR starter and 10KST1 sets, primary screen (AID 487;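 active means visually confirmed hit in the image check and inhibition above 20%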;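 on inhibition: signal is fraction of cell area covered by stained E-selectin grains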;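 on nuclei count: 100% = median nuclei count of all wells on the same plate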); conditions: HUVEC TNFalpha-induced E-selectin immunofluorescence imaging, at 2 µM; inhibition: stronger effect = higher value; nuclei count: measured here: cell number, toxicity
[4] = target: Voltage-gated potassium channel subunit beta-2 (Rattus norvegicus) (UniProt P62483); assay: inhibitors of rat Kvbeta2 reductase activity – biochemical, NADPH fluorescence, primary screen (AID 622;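 active means fluorescence slope higher than the sample average by over 3 SD, cut at about -0.22 in these data, passing the limit was not always enough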;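 further: slope of raw intensity against log time taken from 70 to 1610 s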); conditions: recombinant KvBeta, 4-cyanobenzaldehyde reduction, at 10 µM, stronger effect = higher value
Chain of Voltage-gated potassium channel subunit beta-2 (Rattus norvegicus) (P62483 whole entry, looked up): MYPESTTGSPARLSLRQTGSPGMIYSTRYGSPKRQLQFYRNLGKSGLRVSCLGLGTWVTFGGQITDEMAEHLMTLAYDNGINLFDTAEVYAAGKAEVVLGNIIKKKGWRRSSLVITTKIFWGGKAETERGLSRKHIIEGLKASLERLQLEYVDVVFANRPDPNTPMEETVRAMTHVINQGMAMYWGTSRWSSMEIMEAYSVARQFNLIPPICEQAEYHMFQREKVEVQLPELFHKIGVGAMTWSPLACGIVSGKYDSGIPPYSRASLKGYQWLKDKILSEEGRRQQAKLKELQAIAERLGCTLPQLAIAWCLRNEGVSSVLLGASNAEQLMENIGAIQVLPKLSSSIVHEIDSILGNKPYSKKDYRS

[5] = target: Voltage-gated potassium channel subunit beta-2 (Rattus norvegicus) (UniProt P62483); assay: enhancers of rat Kvbeta2 NADPH turnover – biochemical, NADPH fluorescence, primary screen (AID 623); conditions: Recombinant KvBeta, NADPH fluorescence decrease slope, 10 min; at 10 µM; stronger effect = lower value;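 further: fluorescence intensity change per second fitted from 20 to 320 s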
[6] = target: Muscarinic acetylcholine receptor M4 (Homo sapiens) (UniProt P08173); assay: M4-linked GIRK flux change, two-sided – cell-based, HEK293 M4/GIRK, thallium flux, BTC-AM, M4 allosteric agonist project, primary screen (AID 625;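 active means fluorescence slope after compound addition differing from the mean of all tested samples at 99.7% confidence, mostly higher but some lower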;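 further: thallium influx through GIRK channels coupled to M4 in HEK293 cells with BTC-AM dye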); conditions: at 10 µM, actives lie on both sides
Chain of Muscarinic acetylcholine receptor M4 (Homo sapiens) (P08173 whole entry, looked up): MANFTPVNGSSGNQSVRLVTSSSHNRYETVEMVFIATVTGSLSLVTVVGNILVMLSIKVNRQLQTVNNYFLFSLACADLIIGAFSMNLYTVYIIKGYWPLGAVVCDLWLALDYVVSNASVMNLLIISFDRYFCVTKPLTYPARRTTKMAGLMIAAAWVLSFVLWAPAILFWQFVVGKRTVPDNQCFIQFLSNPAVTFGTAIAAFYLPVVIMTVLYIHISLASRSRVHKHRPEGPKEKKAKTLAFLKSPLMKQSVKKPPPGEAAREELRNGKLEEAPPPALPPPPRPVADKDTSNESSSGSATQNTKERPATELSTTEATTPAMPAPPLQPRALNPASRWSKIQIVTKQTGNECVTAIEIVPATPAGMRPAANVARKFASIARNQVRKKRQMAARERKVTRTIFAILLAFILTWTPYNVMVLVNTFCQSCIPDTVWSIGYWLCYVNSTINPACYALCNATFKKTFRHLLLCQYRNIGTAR
Outline: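 Material: M4/GIRK1/GIRK2 stable HEK293 cell line. Medium: pH 7.3 thallium assay buffer. Dosing: single compound concentration, 10 µM final. Schedule: 1 h dye loading, 2 min kinetic read. Measured by: kinetic fluorescence with BTC-AM dye. Read-out: post-addition slope, 15–24 s, of baseline-normalized fluorescence. Benchmarks: carbachol and DMSO controls.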

[7] = blockers of RIG-like receptor reporter activation – cell-based, Sendai virus stimulus, luciferase, 10K MLSCN set, TLR/RLR signaling modifier project, primary screen (AID 602276;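 active means inhibition at or above 50% at 10 µM; inactive means inhibition below 50%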;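 further: firefly luciferase from ISG56 promoter only with Renilla not read in this screen; 0% = Sendai virus plus DMSO and 100% = medium plus DMSO without virus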); conditions: HEK293 RL24 IRF3 luciferase reporter, at 10 µM, stronger effect = higher value
[8] = TLR3 IRF3 reporter activation blockers – cell-based, poly I:C stimulus, luciferase, 10K MLSCN set, primary screen (AID 602277;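 active means inhibition of the reporter signal at or above 50%; inactive means inhibition below 50%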); conditions: HEK293-TLR3 RL24 IRF3 luciferase reporter, at 10 µM, stronger effect = higher value

SMILES | cell count [1] | inhibition [1] | inhibition of aggregation [2] | nuclei count [2] [%] | inhibition [3] | nuclei count [3] [%] | fluorescence slope [4] | NADPH fluorescence slope [5] | fluorescence slope [6] | inhibition [7] | inhibition [8]
CCOP(=O)(c1ccc(N(C)C)cc1)C(O)c1cc(OC)c(OC)c(OC)c1 (configuration not stated) | 713 | -0.6% (inactive) | 0% (inactive) | 113 | 10.2% (inactive) | 103 | -0.455 (inactive) | -4.5e-05 (inactive) | 0.00563 (inactive) | 4.26% (inactive) | 21% (inactive)
COc1ccc(CNc2nc(SCC(=O)NCc3ccco3)nc3ccccc23)cc1 | 705 | 0.9% (inactive) | -24.8% (inactive) | 104 | -50.5% (inactive) | 99.3 | -0.484 (inactive) | 9.7e-05 (inactive) | 0.00602 (inactive) | -0.825% (inactive) | 2.94% (inactive)
CC(C(=O)N1CCOCC1)N1c2cccc3cccc(c23)S1(=O)=O (configuration not stated) | 341 | -13.3% (inactive) | 8.6% (inactive) | 109 | -31.4% (inactive) | 102 | -0.548 (inactive) | -2.9e-05 (inactive) | 0.00313 (inactive) | 17.3% (inactive) | 20.6% (inactive)
Cc1cc(NC(=O)CSc2nc3ccsc3c(=O)n2NC(=O)c2ccccc2)no1 | 317 | -1.2% (inactive) | -4.7% (inactive) | 102 | -234% (inactive) | 117 | -0.449 (inactive) | 9e-05 (inactive) | 0.00651 (inactive) | -39.7% (inactive) | -61.1% (inactive)
CCN1CCN(c2c(Cl)cccc2NC(=O)c2ccco2)CC1 | 248 | 10.6% (inactive) | -8.4% (inactive) | 77.9 | -12.4% (inactive) | 84.2 | -0.531 (inactive) | -2.5e-05 (inactive) | 0.00466 (inactive) | 1.94% (inactive) | 29.2% (inactive)
O=C(Nc1ccc(N2CCOCC2)cc1)c1cccc(S(=O)(=O)N2CCCC2)c1 | 401 | -0.5% (inactive) | 6.3% (inactive) | 106 | -31.6% (inactive) | 110 | -0.309 (inactive) | -3.6e-05 (inactive) | 0.00454 (inactive) | 12.2% (inactive) | 9.44% (inactive)
COc1ccc(C2=NOC(C(=O)NCCCN3CCOCC3)C2)cc1 (configuration not stated) | 315 | 3.5% (inactive) | 11.3% (inactive) | 86 | 11.5% (inactive) | 84.7 | -0.554 (inactive) | -0.000122 (inactive) | 0.00417 (inactive) | 11.7% (inactive) | 23.1% (inactive)
